Several values for one entry are separate records, joined by “and”; a condition that tells them apart may be missing. Identical values can stand only once.
Tests used:
[1] = test system: neuropilin-1 (NRP-1); conditions: receptor expressed in angiogenic vasculature; ref [19], [20], [22]; cited from earlier work
[2] = Zeta potential measurement; type: physicochemical; conditions: ultrapure water, pH ~ 7.0, 5 mM gadolinium, 20°C, Zetasizer Nano ZS
How it was run: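 Nanoparticles were suspended in ultrapure water at pH ~7.0 and 5 mM Gd and measured by electrophoretic light scattering (532 nm laser). Readings were taken 2.00 mm from the cell wall with an automatic attenuator at 20°C. Each sample ran 15 runs of 10 s, repeated three times.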

[3] = test system: recombinant chimeric neuropilin-1 (NRP-1) protein; assay: Competitive binding to recombinant NRP-1 protein; conditions: 5 ng/mL biotinylated VEGF165, 2 µg/mL heparin, 2 h room temperature; n=3
How it was run: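 Plates coated overnight at room temperature with recombinant chimeric NRP-1 (2 µg/mL in PBS), washed with PBS/0.05% Tween 20, and blocked with PBS/0.5% BSA for 1 h at 37°C. Biotinylated VEGF165 (5 ng/mL, with 2 µg/mL heparin) was added with increasing test nanoparticle concentrations, Gd-matched control nanoparticles, or excess unlabelled VEGF165 (0.5 µg/mL). Streptavidin-HRP colorimetric read-out at 450 nm was expressed relative to the no-competitor control, in triplicate.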

[4] = test system: MDA-MB-231 cells; assay: Photodynamic activity; type: cell-based, human; conditions: for DL50 (50% cell growth inhibitory light dose): 652 nm, 24 h incubation, MTT 24 h post-irradiation, six replicates
[5] = test system: MDA-MB-231 cells; assay: Photo-induced cytotoxicity, real-time impedance-based cell analysis; parameters: species or system human; conditions: first 24 h post-exposure, before light irradiation; mean of six replicates
How it was run: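 MDA-MB-231 cells were cultured in RPMI with 9% heat-inactivated FBS, penicillin/streptomycin and 2 mM L-glutamine at 37°C, 5% CO2. Cells were seeded at 10^4 per well on electrode plates, and impedance was read every 15 min. At 24 h, test nanoparticles were added at final photosensitizer concentrations of 0.05–10.00 µM, or Gd-matched control nanoparticles at 2.9–585.0 µM. Cells were kept in darkness for 24 h before washing, with six replicates. Cell index was calculated as background-subtracted impedance.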

[6] = test system: orthotopic U87 human glioblastoma (tumor tissue) in nude rats; assay: In vivo tumor MRI contrast enhancement kinetics; parameters: species or system rat; conditions: i.v., 25 µmol of Gd / 250 g
How it was run: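 Male athymic nude rats (rnu/rnu) received 5.10^5 U87 cells in 5 μL HBSS stereotactically into the right striatum (0.5 mm anterior, 2.7 mm lateral to bregma) under i.p. ketamine/xylazine. About 20 days later, nanoparticles were given intravenously in 500 µL, diluted in 9‰ NaCl from an iso-osmolar 100 mM Gd stock at pH ~7.4. Tumor MRI signal was normalized to pre-injection and contralateral tissue, and its decline from peak was followed.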

[7] = UV/Vis absorption and fluorescence spectra; type: physicochemical; conditions: from UV/Vis calibration curve of free TPC
How it was run: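 Absorption spectra were recorded by UV-visible spectrophotometry on ethanol suspensions of nanoparticles and free photosensitizer. Fluorescence spectra were acquired on a spectrofluorimeter with xenon lamp excitation and a thermostatted cell compartment at 25°C.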

Substance | NRP-1 targeting (qualitative) [1] | Zeta potential [2] | Binding to NRP-1 (qualitative) [3] | DL50 (50% cell growth inhibitory light dose) ([4]; 0.1 µM TPC) | DL50 (50% cell growth inhibitory light dose) ([4]; 1.0 µM TPC) | Photocytotoxic effectiveness, 1.0 µM vs 0.1 µM TPC ([4]; ratio of DL50 at 0.1 and 1.0 µM) | Cell index before irradiation [5] | Rate of decrease of tumor MRI contrast ([6]; decrease from maximum peak) | Half-life in tumor tissue (T1/2) ([6]; semi-logarithmic presentation of MRI contrast enhancement decrease) | TPC molecules per nanoparticle [7]
H-ATWLPPR-OH [ATWLPPR] | selectively target NRP-1 receptor |  |  |  |  |  |  |  |  | 
H-ATWLPPR-OH [NP-TPC-ATWLPPR] |  | 12.9±4 mV | greatly displaced | 9.16 J/cm^2 and 9.2 J/cm^2 | 2.80 J/cm^2 and 2.8 J/cm^2 | 3.3 times | no decrease in cell index values | -0.0072 .min^-1 | 1.604 h | ~ 1.7 TPC molecules per nanoparticle

— article PMC3475218 (Theranostics, 2012)
